Test system: MS2 coat protein
Assay: apparent Kd, MS2 coat protein; higher = weaker binding; RNA-MaP array; FMN 200 µM where present
Method in brief: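 The titrant was SNAP-549-labelled MS2 coat protein, run from 0.7 or 1.5 nM in doubling steps to 3 µM. It was applied to designs transcribed by stalled E. coli RNA polymerase on Illumina sequencing-chip clusters, without ligand first and then with constant ligand, in 100 mM Tris-HCl pH 7.5, 80 mM KCl, 4 mM MgCl2, BSA, DTT, yeast tRNA and Tween-20. The apparent Kd is the median of filtered per-cluster binding-curve fits, with green signal normalised to red-channel RNA signal and control-cluster median Fmax.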

[1] = designed as: OFF switch for flavin mononucleotide, no ligand
[2] = ligand present: flavin mononucleotide, designed as: OFF switch for flavin mononucleotide
[3] = designed as: ON switch for flavin mononucleotide, no ligand
[4] = ligand present: flavin mononucleotide, designed as: ON switch for flavin mononucleotide

Row | Sequence | apparent Kd [1] | apparent Kd [2] | apparent Kd [3] | apparent Kd [4]
1 | AACAGUGCUAAUAAAUAAGAUCUACAUGAGGAUCACCCAUGUAAGGAUAUCGUCAGGAAUACUGACGAGAAGGUACAUGCACUG | 15 nM | 25.9 nM |  | 
2 | UGGCGCAACAGAGGAUAUGCAUAGGCUGCCUUACAUGAGGAUCACCCAUGUGCAGAAGGCUGUUGCCAUUACAAGCGCACUAAU | 118 nM | 402 nM |  | 
3 | GCAGCAUAUGCAGGAUAUCAGCACGUGUAGUGCUGAGAAGGGCACAUGAGGAUCACCCAUGUGAUCAAUUAAUAUAUAUGCUGC | 6.36 nM | 16.4 nM |  | 
4 | AGAUAUAUACAUGAGGAUCACCCAUGUUAAUAGGUGUUUGUCAGAAGGCAUUAUGAGAGAAUUAAUGAGGAUAUGAAGUAUCAU |  |  | 37.3 nM | 23 nM
5 | GUCAAGUGAGGAUAUGAUUGUACAACAGACUAGCGUCUGCAUCAGAAGGCACAUGAGGAUCACCCAUGUUUGUC | 19.6 nM | 16.2 nM |  | 
6 | UUUGAUAGCACAGGAUAUUGUCAUUUGAGUUGUCAAGAAGGGUGUACAUGAGGAUCACCCAUGUAAUGGUUGCCUCGCUGACUU | 175 nM | 279 nM |  | 
7 | GCCAUCGCAUGAGGAUAUGCUCCCGUUUCGGGAGCAGAAGGCAUGUCAUAAGACAUGAGGAUCACCCAUGUAGCUAAGAUGGCA |  |  | 310 nM | 12.1 nM
8 | AUGGAUAUCACAGGAUAUGCUAUGGAUACCAUAGCAGAAGGGUGAUCCAUCCUAUGUGAGCACAUGAGGAUCACCCAUGUGUCC |  |  | 123 nM | 23.1 nM
9 | UUUAUAUUCAGAGGAUAUUAAUGUAGUAUAACAUAAGAAGGCUGUUUGUUUUGUAAAGUAAUUCUACAUGAGGAUCACCCAUGU |  |  | 21.4 nM | 16.2 nM
10 | AUCUCAGGACGAGGAUAUCAAUACAUGAGGAUCACCCAUGUAUUACUACUGUGAUCCUUCAAGGCUGAGAAGGCGUCCCAAAUG | 20.7 nM | 37.8 nM |  | 
11 | CUGGUGUGAGGAUAUCAAAGACCUCGGGAUAGUAGCGAGGAUGAGAAGGCACAUGAGGAUCACCCAUGUAACAA | 20.9 nM | 33.8 nM |  | 
12 | UGUCGGAGCAGAGGAUAUUACAUGAGGAUCACCCAUGUAUGAACCAAUAGCUGGAAACAGCAAUGUUAGAAGGCUGCUCCGACA | 5.23 nM | 6.86 nM |  | 
13 | UUAGGUCGAAACAUGAGGAUCACCCAUGUGUUGUAAUUAACAUAGGAUAUGUUUAUACUUUUUGGGCAGAAGGAUGAUAUUGCU |  |  | 17.3 nM | 14 nM
14 | AAGUAUAGAGGAUAUAGUAAGUACUACAUGAGGAUCACCCAUGUUCUUCAUUACGUAUUUCUAGAAGGCUGAUAAA | 376 nM | 581 nM |  | 
15 | GUAGAGUCAGGAUAUACGAGAUCGAUAGAUCAAAGAUCCUUACAUGAGGAUCACCCAUGUAGAAGGGACUCUAC | 37.4 nM | 677 nM |  | 
16 | GUAGCAUUGACAGGAUAUCCAUAUCCGAAAGGGACAUGAGGAUCACCCAUGUCGCGAAAGCGGUGGGAGAAGGGUCUAUGCUAC |  |  | 5.03 nM | 4.38 nM
17 | CUCGAGUUAGGAUAUCGAACGUAACAAGCGGAAACUCCCGCCGAGAAGGAACAUGAGGAUCACCCAUGUGAAAC | 14.9 nM | 18.3 nM |  | 
18 | AGGUACCAUGUUAGGAUAUCACUGACUAACGUCGCUGAGAAGGAACAUGAGGAUCACCCAUGUGCCGGGCUCUU | 20.9 nM | 50.8 nM |  | 
19 | GGUGCCAUGUAGAAGGCAGAUCUGAUUCACAUCUGAGGAUAUACAUGAGGAUCACCCAUGUAAAGGCACCGCACGAGAGUGCAA | 16.3 nM | 15 nM |  | 
20 | CGUUGAUGAUUUCUUCACAUGAGGAUCACCCAUGUCGCUCGACAGGAUAUAUUUGAGUUGUUUAAGUAGAAGGGUCGCAGAUGC |  |  | 112 nM | 183 nM
21 | GAACUCGUGAAGGAUAUCCGUACCAAAGCGGCAGGAGAAGGUCACACAUGAGGAUCACCCAUGUGGUACCUCGU | 30 nM | 130 nM |  | 

Row | Sequence | apparent Kd [1] | apparent Kd [2] | apparent Kd [3] | apparent Kd [4]
22 | GCCUUCGCAUGAGGAUAUGCUCCGGUUUCCGGAGCAGAAGGCAUGUCAUAAGACAUGAGGAUCACCCAUGUAGUUAAGAAGGCA |  |  | 570 nM | 31.7 nM
23 | ACAUGUUUUACAGGAUAUGUUUUACAAUAAACAUUCAGUUAUUACGAUUAAACAGAAGGGUAUACAUGAGGAUCACCCAUGUAA | 17.1 nM | 15 nM |  | 
24 | UGUGCGUAUGUGAGGAUAUGCUGGUCCUUGGCUCGGCAGAAGGCACAUGAGGAUCACCCAUGUGGUGUCGUACU | 108 nM | 104 nM |  | 
25 | AAUAAGUGAGGAUAUGCGUCUGGUCCCGGGAGGGCUAUAUAACAUGAGGAUCACCCAUGUAGAAGGCACAAUAA | 16.8 nM | 13.9 nM |  | 
26 | UUAUUUAGGUAGGAUAUCGAUAUUAAUUAUUAUCGAGAAGGGUCUACAUGAGGAUCACCCAUGUUAGCAUGUAU | 28.1 nM | 29.9 nM |  | 
27 | UUUAAGUCAGGAUAUCGUUAAUUUAAUUGUUUGUUUUAGUUCGAGAAGGGACAUGAGGAUCACCCAUGUAAUUU | 34.3 nM | 38.9 nM |  | 
28 | AAGCACAGAGGAUAUACAUGGGUGAUAAAAAAAAUGUAAAAACAUGAGGAUCACCCAUGUAGAAGGCUGUGCAA | 22.6 nM | 16.5 nM |  | 
29 | CGUCCUUAGUGAGGAUAUCAGAAAAUACGGAAAUGAGAAGGCACAUGAGGAUCACCCAUGUAAAUAACGGCCGGCCUUGGCAGC | 6.26 nM | 13.4 nM |  | 
30 | UAAUGAUAAGCAGGAUAUACUACACAUGAGGAUCACCCAUGUGUGUGAUCCACUCUCGUAUGGUAGUAGAAGGGCUCAGAGUAC | 153 nM | 80.6 nM |  | 
31 | AAGUUUGUACAAGGAUAUCAAUUGUUUCUAAAUUCAACAUGAGGAUCACCCAUGUAACAAUGGAGUGAGAAGGUGUGUGGGCAA |  |  | 419 nM | 423 nM
32 | UAGAUGGCUCAGGAUAUUUGCCAACUAACUCGCGAAGAAGGGAGCACAUGAGGAUCACCCAUGUGAUCGAACGG | 18.8 nM | 45.6 nM |  | 
33 | CUGGUGUCAGGAUAUGCAUAGCAGUGACCGGAACCCGGUCAGCAGAAGGGACAUGAGGAUCACCCAUGUUAAUA | 24.2 nM | 57.7 nM |  | 
34 | GCACGCUGGCGAGGAUAUAGACAUGAGGAUCACCCAUGUGGCGCACAUCGGGCCCUAGUCCUCAGCUAGAAGGCGCCUGUGAUA | 328 nM | 228 nM |  | 
35 | AGCGGCGCGGACCACCGCAAAACCAGAAGGACAUGAGGAUCACCCAUGUAACAAAACAGGGCGGUGUAGGAUAUGGCAGACCCA | 10.8 nM | 9.16 nM |  | 
36 | GUAGAGUCAGGAUAUACAAGAUCGAAAGAUCGAAGAUUUAUACAUGAGGAUCACCCAUGUAGAAGGGACUCUAC | 14.4 nM | 16.9 nM |  | 
37 | UUGGACGUCGUAGGAUAUGUAGGAUAUUCCUACAUGAGGAUCACCCAUGUUGCCAUGGAAGAAGGACAGAAGGACGAUGUCCAU |  |  | 253 nM | 4.48 nM
38 | GUGCGGUAGGAGAAGGACGGAGGCUUCAUUACAUACAUGAGGAUCACCCAUGUAGGAUAUCCUACCUCACGCGGCCUCCUCCUG | 6.44 nM | 6.79 nM |  | 
39 | GGGUCCGCUCGAGGAUAUAGCUGCAUGUAGUGUCCUGAGGCACAUGAGGAUCACCCAUGUGUAGGCUAGAAGGCGACGGACACU | 50 nM | 114 nM |  | 
40 | GGUGCCAUGUAGAAGGCAGAUCUGAUUCAGAUCUGAGGAUAUACAUGAGGAUCACCCAUGUAAAGGCUCCGCACGAGAGUGCAA | 14.9 nM | 41.7 nM |  | 
41 | UUUAAGAAUGAAGGAUAUCUAAAAGUAAUCUUAAGAGAAGGUCAAUAGAACAUGAGGAUCACCCAUGUUAGAAUAGAUGGGUUU | 96.7 nM | 110 nM |  | 
42 | UUUUCGGCAGGAUAUACAUGAGGAUCACCCAUGUAAAUUUUUCGUUUAACUUGAAUGUGUAGAAGGGCCAUUUU | 23.3 nM | 23.6 nM |  | 

Source: the EternaBench riboswitch data
